In ChEMBL document CHEMBL1153087, “Synthesis of 4-thiophen-2'-yl-1,4-dihydropyridines as potentiators of the CFTR chloride channel” (Bioorg Med Chem, 2009):
Activity calls are given as the source filed them. No cut-off for these calls is given here.

How the values were obtained:
Format in all cases: cell-based
[1] = Binding affinity to CFTR deltaF508 mutant expressed in FRT cells coexpressing halide sensitive YFP-H148Q/I152L mutant protein by iodide influx assay
How it was run: (§1)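 FRT cells stably co-expressing ΔF508-CFTR and YFP-H148Q/I152L, held 20–24 h at 27 °C and assayed 48 h after plating. PBS wash, then 30 min with forskolin plus compound. 14-s YFP read (ex 500, em 535 nm) around iodide injection (100 mM final). Initial slope dF/dt extrapolated by exponential fit of final 10 s. Dose–response Hill fit gave apparent Kd and maximal effect.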

[2] = tested on: FRT; assay: Potentiation of CFTR deltaF508 mutant expressed in FRT cells coexpressing halide sensitive YFP-H148Q/I152L mutant protein assessed as channel activation by iodide influx assay; how it was run: as §1
[3] = biological target: Voltage-gated L-type calcium channel (Rattus norvegicus, UniProt P22002+Q02485+P27732); assay: Inhibition of L-VDCC in rat H9C2 cells assessed as effect on calcium level by Fluo-4 fluorescence assay

## C=CCOC(=O)C1=C(C)NC(C)=C(C(=O)OCC=C)C1c1sccc1SCC(=O)OC
[1]
  Kd: 1.3 µM
  pKd: 5.89
[2]
  Activity: Active

## CCOC(=O)C1=C(C)NC(C)=C(C(=O)OCc2ccccc2)C1c1sccc1C (stereo unspecified)
[1]
  Kd: 0.5 µM
  pKd: 6.3
[3]
  inhibition (INH): Active

## COC(=O)C1=C(C)NC(C)=C(C(=O)OC)C1c1ccc(C)s1
[1]
  Kd: 6 µM
  pKd: 5.22
[2]
  Activity: Active
[3]
  inhibition (INH): Not Active

## COC(=O)CSc1ccsc1C1C(C(=O)OCc2ccccc2)=C(C)NC(C)=C1C(=O)OCc1ccccc1
[1]
  Kd: 0.3 µM
[2]
  Activity: Active

## COC(=O)C1=C(C)NC(C)=C(C(=O)OC)C1c1cccs1
[1]
  Kd: 9.5 µM
  pKd: 5.02
[3]
  inhibition (INH): Not Active

## CC1=C(C(=O)OCc2ccccc2)C(c2ccc([N+](=O)[O-])s2)C(C(=O)OCc2ccccc2)=C(C)N1
[1]
  Kd: 13.1 µM
  pKd: 4.88

## C=CCOC(=O)C1=C(C)NC(C)=C(C(=O)OCC)C1c1sccc1SCC(=O)OC (stereo unspecified)
[1]
  Kd: 1.9 µM
  pKd: 5.72
[3]
  inhibition (INH): Active

## C=CCOC(=O)C1=C(C)NC(C)=C(C(=O)OCC=C)C1c1cc(-c2ccccc2)cs1
[1]
  Kd: 1.5 µM
  pKd: 5.82
[2]
  Activity: Active

## CC1=C(C(=O)OCc2ccccc2)C(c2sccc2C)C(C(=O)OCc2ccccc2)=C(C)N1
[1]
  Kd: 0.7 µM
  pKd: 6.15
[2]
  Activity: Active

## O=c1c(-c2ccc(O)cc2)coc2cc(O)cc(O)c12 [GENISTEIN]
[1]
  Kd: 16.7 µM

## CC1=C(C(=O)OCc2ccccc2)C(c2cc(-c3ccccc3)cs2)C(C(=O)OCc2ccccc2)=C(C)N1
[1]
  Kd: 16.5 µM
  pKd: 4.8
[2]
  Activity: Active

## COC(=O)C1=C(C)NC(C)=C(C(=O)OC)C1c1ccc([N+](=O)[O-])s1
[1]
  Kd: 8.3 µM
[2]
  Activity: Active

## COC(=O)C1=C(C)NC(C)=C(C(=O)OC)C1c1ccc(C)o1
[1]
  Kd: 6 µM
  pKd: 5.22
[2]
  Activity: Active
[3]
  inhibition (INH): Not Active

## CCOC(=O)C1=C(C)NC(C)=C(C(=O)OCC)C1c1sccc1C
[1]
  Kd: 5.7 µM
  pKd: 5.24

## COC(=O)C1=C(C)NC(C)=C(C(=O)OC)C1c1sccc1C
[1]
  Kd: 3.1 µM
  pKd: 5.51
[2]
  Activity: inactive

## C=CCOC(=O)C1=C(C)NC(C)=C(C(=O)OCC=C)C1c1sccc1C
[1]
  Kd: 1 µM
  pKd: 6
[2]
  Activity: Active

## C=CCOC(=O)C1=C(C)NC(C)=C(C(=O)OCC)C1c1sccc1C (stereo unspecified)
[1]
  Kd: 0.3 µM
  pKd: 6.52
[3]
  inhibition (INH): Active

## C=CCOC(=O)C1=C(C)NC(C)=C(C(=O)OCC=C)C1c1ccc([N+](=O)[O-])s1
[1]
  Kd: 3.8 µM

## CCOC(=O)C1=C(C)NC(C)=C(C(=O)OCc2ccccc2)C1c1sccc1SCC(=O)OC (stereo unspecified)
[1]
  Kd: 0.3 µM
  pKd: 6.52
[3]
  inhibition (INH): Active
